The results in this text go back to ChEMBL document CHEMBL1149072, “Cytotoxic constituents of Baccharis gaudichaudiana” (1994).

In brackets after ≈: the same amount, converted by molar mass.

Common to all, as to type: functional
A short description of experiment [1]: Cytotoxicity against human KBV1 cells. The note with it: KB-V1, read-out: ED50 (the source's name). The procedure, abridged:
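The KB-V1 line is multidrug resistant. It was derived from KB cells by extended exposure to sublethal vinblastine. It was tested in 96-well microtiter plates by a previously described method, with ED50 in µg/ml as the read-out.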

The next experiment deals with Lu1. The experiment is described as follows: Cytotoxicity against human Lu1 cells. The settings on record: read-out: ED50 (the source's name). In outline:
(§1)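 These human cancer cell lines were established from primary tumors at the authors' institution. Cytotoxicity was assessed in 96-well microtiter plates by a previously described protocol and expressed as ED50 in µg/ml.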

A further experiment has as its system HT-1080. Briefly: Cytotoxicity against human HT1080 cells. The note with it: read-out: ED50 (the source's name). In outline:
(§2)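 The cell lines came from ATCC. Cytotoxicity was run in 96-well microtiter plates by a previously described method and reported as ED50 in µg/ml.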

In the next experiment the test system is SK-MEL-2. Briefly: Cytotoxicity against human SK-MEL-2 cells. The settings on record: read-out: ED50 (the source's name).
In a further experiment the test system is P388. Briefly: Cytotoxicity against mouse P388 cells. The settings on record: read-out: ED50 (the source's name). The procedure, abridged: as §2
A further experiment has as its system Col2. Briefly: Cytotoxicity against human Col2 cells. The note with it: read-out: ED50 (the source's name). In outline:
as §1

Experiment [2] can be described thus: Cytotoxicity against human BC1 cells. The note with it: read-out: ED50 (the source's name). The procedure, abridged:
as §1

The next experiment concerns KB. The experiment is described as follows: Cytotoxicity against human KB cells. The note with it: read-out: ED50 (the source's name). In outline:
as §2

Take `C=C1CC[C@@H]2[C@H]([C@H]3[C@H]1CC[C@]3(C)O)C2(C)C` [SPATHULENOL]: the EC50 was greater than 20 µg/mL in experiment [1]; greater than 20 µg/mL with Lu1; greater than 20 µg/mL in the experiment with HT-1080; 6.3 µg/mL (≈ 28.6 µM) with SK-MEL-2; greater than 20 µg/mL with P388; greater than 20 µg/mL in the experiment on Col2. Moreover, the EC50 (in experiment [2]; in the experiment on KB) was greater than 20 µg/mL throughout.
With `C[C@@H]1CC[C@@]23COC(=O)[C@H]2C[C@@H](O)C=C3[C@@]1(C)CCc1ccoc1` [GUADICHAUDONE], the EC50 in experiment [1] is greater than 20 µg/mL; in the experiment on Lu1, greater than 20 µg/mL; in the experiment on HT-1080, greater than 20 µg/mL; in the experiment on SK-MEL-2 it was greater than 20 µg/mL; in the experiment on P388, 11.7 µg/mL (≈ 35.4 µM); with Col2 it was greater than 20 µg/mL. Besides, the EC50 (in experiment [2]; with KB) was greater than 20 µg/mL each time.
Regarding `CC(=O)O[C@@H]1C=C2C(=O)OC[C@]23CC[C@@H](C)[C@](C)(CCC2=CC(=O)OC2)C3C1` (stereo partly drawn) [ARTICULIN ACETATE], the EC50 was greater than 20 µg/mL in experiment [1]; greater than 20 µg/mL with Lu1; greater than 20 µg/mL in the experiment with HT-1080; greater than 20 µg/mL in the experiment with SK-MEL-2; 1.7 µg/mL with P388; greater than 20 µg/mL in the experiment on Col2. Also, the EC50 (in experiment [2]; in the experiment on KB) was greater than 20 µg/mL in each case.
Regarding `C[C@H]1CC=C2C(CO)(CO)CCC[C@]2(C)C1CC[C@@H](CCO)COC(=O)/C=C/c1ccc(O)cc1` (stereo partly drawn) [GUADICHAUDOL C], the EC50 worked out at 4.7 µg/mL (≈ 9.66 µM) in experiment [1]; 13.1 µg/mL (≈ 26.9 µM) with Lu1; 12.4 µg/mL (≈ 25.5 µM) with HT-1080; 11.2 µg/mL (≈ 23 µM) in the experiment with SK-MEL-2; 2.4 µg/mL (≈ 4.93 µM) in the experiment on P388; 19.3 µg/mL (≈ 39.7 µM) in the experiment with Col2. The figures for the EC50 (in experiment [2]; in the experiment on KB) were 19 µg/mL (≈ 39 µM) and greater than 20 µg/mL, respectively.
On to `O=c1cc(-c2ccc(O)cc2)oc2cc(O)cc(O)c12` [APIGENIN], for which the EC50 was 16.8 µg/mL (≈ 62.2 µM) in experiment [1]; 14 µg/mL (≈ 51.8 µM) in the experiment on Lu1; 12.2 µg/mL (≈ 45.1 µM) in the experiment on HT-1080; 13.6 µg/mL (≈ 50.3 µM) in the experiment with SK-MEL-2; 12.2 µg/mL (≈ 45.1 µM) in the experiment on P388; 19.3 µg/mL (≈ 71.4 µM) in the experiment with Col2. Further, the EC50 (in experiment [2]; in the experiment on KB) was greater than 20 µg/mL throughout.
As for `COc1c(O)cc2oc(-c3ccc(O)cc3)cc(=O)c2c1O` [HISPIDULIN], the EC50 in experiment [1] was 2.8 µg/mL (≈ 9.33 µM); in the experiment on Lu1, 17.6 µg/mL (≈ 58.6 µM); in the experiment with HT-1080, 5.2 µg/mL (≈ 17.3 µM); with SK-MEL-2, 11.5 µg/mL (≈ 38.3 µM); in the experiment with P388 it was 0.8 µg/mL (≈ 2.66 µM); with Col2, greater than 20 µg/mL. Besides, the EC50 in experiment [2] amounted to 19 µg/mL (≈ 63.3 µM); in the experiment on KB, 5.6 µg/mL (≈ 18.7 µM).
